# Experimental data from different studies.
# Lines come from different studies, so protocols differ.
# FLT3 D835Y: Receptor-type tyrosine-protein kinase FLT3 (FLT3, Homo sapiens, UniProt P36888, D835Y)
# FLT3: Receptor-type tyrosine-protein kinase FLT3 (FLT3, Homo sapiens, UniProt P36888)
# FLT3 N841I: Receptor-type tyrosine-protein kinase FLT3 (FLT3, Homo sapiens, UniProt P36888, N841I)
# FLT3 D835V: Receptor-type tyrosine-protein kinase FLT3 (FLT3, Homo sapiens, UniProt P36888, D835V)
SMILES,target,assay,conditions,measurement,result
Cc1n[nH]c2ccc3nc(-c4ccc(C(=O)NCCN(C)C)cc4F)c4c(c3c12)CCCC4,FLT3 D835Y,"enzyme activity, inhibitor, radiometric",0.5 µM,remaining activity,2%
CCCCC(=O)Nc1ccc(-c2ccc3ncn(CCC)c(=O)c3c2)cn1,FLT3 D835Y,"binding, competition with immobilised ligand",0.5 µM,remaining binding,96%
C#Cc1cc(-c2cc(Nc3nc(N[C@@H](C)c4ccc(F)cn4)ncc3Cl)n[nH]2)ccc1C=O,FLT3 D835Y,"enzyme activity, inhibitor",0.2 µM,inhibition,98.5%
O=C1C=C(Nc2ccc(OCc3cn(Cc4ccccc4)nn3)cc2)C(=O)c2ccccc21,FLT3,"enzyme activity, inhibitor, radiometric",10 µM,inhibition,46%
C1=C/COCc2cc(ccc2OCCN2CCCC2)Nc2nccc(n2)-c2cccc(c2)COC/1,FLT3 N841I,binding,0.1 µM,remaining binding,4.3%
C=CC(=O)N1CCC([C@@H]2CCNc3c(C(N)=O)c(-c4ccc(Oc5ccccc5)cc4)nn32)CC1,"Receptor-type tyrosine-protein kinase FLT3 (FLT3, Homo sapiens, UniProt P36888, ITD)","enzyme activity, inhibitor",1 µM,inhibition,5%
C[C@]1(O)CCCN(c2nc(Nc3ccc(S(=O)(=O)N[C@H]4CC[C@H](CN5CCN(c6ccc(C7CCC(=O)NC7=O)cc6F)CC5)CC4)cc3Cl)ncc2C(F)(F)F)C1 (stereo partly shown),FLT3 N841I,"binding, competition with immobilised ligand",1 µM,remaining binding,68%
COc1ccc2oc(-c3ccc4nc(N)oc4c3)c/c(=N\c3ccccc3NC(=O)CCN)c2c1,FLT3 D835Y,cell-free assay,1 µM,remaining signal,92%
C[C@H]1CC[C@H](n2c3cnccc3c3cnc(Nc4ccc5c(n4)CCN(C(=O)CO)C5)nc32)CC1,FLT3 D835Y,cell-free assay,1 µM,remaining signal,1%
C[C@]1(O)CCCN(c2nc(Nc3ccc(S(=O)(=O)N[C@H]4CC[C@H](CN5CCN(c6ccc(C7CCC(=O)NC7=O)cc6F)CC5)CC4)cc3F)ncc2C(F)(F)F)C1 (stereo partly shown),FLT3 N841I,"binding, competition with immobilised ligand",1 µM,remaining binding,72%
Cc1ccc(NC(=O)c2ccnc(C(F)(F)F)c2)cc1-c1cc(OCCO)nc(N2CCOCC2)c1,"Receptor-type tyrosine-protein kinase FLT3 (FLT3, Homo sapiens, UniProt P36888, R834Q)",binding,1 µM,remaining binding,100%
CN(C)C(=O)c1cc2cnc(Nc3ccc(-c4ccc5c(=O)cc(N6CCOCC6)oc5c4)cc3)nc2n1C1CCCC1,FLT3,"binding, competition with immobilised ligand",1 µM,remaining binding,3.9%
CN1CCN(C(=O)c2ccc(NC(=O)Nc3ccc(N(C)c4ccnc(Nc5ccc(CS(C)(=O)=O)cc5)n4)cc3)cc2)CC1,FLT3 D835Y,binding,1 µM,remaining binding,5.3%
N#Cc1ccc(NC(=O)Nc2ccccc2)cc1,FLT3,"cell-free assay, competition with immobilised ligand",25 µM,remaining binding,100%
CC#CC(=O)N1CCC[C@H]1c1nc(-c2ccc(C(=O)Nc3ccccn3)cc2)c2c(N)nccn12,FLT3 D835V,"enzyme activity, inhibitor",1 µM,inhibition,1%
COc1ccc2[nH]c3c4[nH]c5ccc(OC)cc5c4c4c(c3c2c1)C(=O)NC4=O,FLT3 D835V,binding,1 µM,remaining binding,4%
